Shown are actives, neighbours in structure and some others; about 2.1% of the full set was active somewhere.
p-CIP stab down: p/CIP-EGFP fusion destabilizers, primary screen, fluorescence, F442A cells; Q05BA5; 16 h; decrease of EGFP signal, % at 10 µM; actives 0.01% (n = 290,000); AID 1984, 2009;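 active means EGFP signal decrease of at least 30% at 10 µM or well 3 SD below plate mean, unless failing retest; inactive means the rest, including hits failing retest or dose response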
Runt-CBFb FRET: inhibitors of RUNX1 Runt–CBFb binding, primary screen, biochemical, FRET, Cerulean-Runt, Venus-CBFb, uHTS; Runt-related transcription factor 1 (Homo sapiens) + Core-binding factor subunit beta …; actives 0.46% (n = 220,000); inhibition, % at 20 µM; Cerulean-Runt/Venus-CBFb FRET ratio 530/480, 1 h;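 active means inhibition over about 50% at 20 µM in the single-dose screen, limit read from the data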
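Reagent – Venus-CBFb binding partner, 100 nM · Assay system – Cerulean-tagged RUNX1 Runt domain (FRET donor) fusion protein · Input – 100 nM per protein · Incubation – two 1 h room-temperature incubations shielded from light · Measured by – FRET fluorescence · Medium – Tris buffer pH 7.5 with salts and BSA · Benchmarks – unlabeled CBFb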
RanGTP-Impb inh: inhibitors of RanGTP-importin-beta interaction, primary screen, biochemical, FRET, CFP-Ran, YFP-importin-beta, homogeneous; Ran GTPase (GTP-bound) - importin-beta complex; cell-free CFP-Ran/YFP-importin-beta FRET ratio; AID 2216, 2009; inhibition, % (test concentration not listed); actives 1.1% (n = 300,000);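 active means more than half of the replicate wells show a fall in the fluorescence ratio signal beyond about 16%, limit read from the data, passing the limit was not always enough; inconclusive means exactly half of the replicate wells pass the set limit; inactive means fewer than half of replicates pass the limit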
DSG3 Ab inh: inhibitors of pemphigus antibody binding to DSG3, primary screen, biochemical, bead-based, flow cytometry, scFv-GFP; AID 588358, 2011; actives 0.48% (n = 310,000); binding (percent of control), % at 10 µM; DSG3-coupled beads, scFv-anti-DSG3-GFP binding; active compounds read low;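 active means binding more than 3 SD below its plate's average and above zero; inconclusive means below that plate limit but binding exactly zero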;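 further: hits lower antibody fragment binding to DSG3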
Hck-Nef inh: inhibitors of Nef-activated human Hck kinase, primary screen, biochemical, Z-Lyte FRET, 384-well, Hck-YEEI | inhibition, % at 20 µM | actives 0.68% (n = 220,000) | Tyrosine-protein kinase HCK (Homo sapiens), P08631 | Recombinant Hck-YEEI plus Nef, Z-Lyte FRET kinase assay;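 active means Hck-Nef kinase inhibition above about 50%, limit read from the data; inactive means inhibition below that limit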
Runt-SMMHC FRET: inhibitors of RUNX1 Runt–CBFb-SMMHC binding, primary screen, biochemical, FRET, Cerulean-Runt, Venus-CBFb-SMMHC, uHTS. AID 1434, 2008. actives 0.74% (n = 220,000). inhibition, % at 20 µM. Runt-related transcription factor 1 (Homo sapiens) + Core-binding factor subunit beta …. Cerulean-Runt/Venus-CBFb-SMMHC FRET ratio 530/480, 1 h;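 active means mean inhibition across duplicate retests at 20 µM reaching about 50%, limit read from the data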;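 further: inhibitors lower the FRET ratio by blocking Runt binding to CBFb-SMMHC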
Hits are given with their value; . = inactive; ? = inconclusive; / = not tested or not shown.

SMILES	p-CIP stab down	Runt-CBFb FRET	RanGTP-Impb inh	DSG3 Ab inh	Hck-Nef inh	Runt-SMMHC FRET
O=C(Nc1ccc(C(=O)N2CCC(N3CCOCC3)CC2)cc1)c1ccc(Br)o1	/	/	/	.	/	/
N=c1c(C(=O)NCC2CCCO2)cc2c(=O)n3ccccc3nc2n1C1CCCC1 (configuration not stated)	.	/	186	.	/	/
c1ccc2[nH]c(SN3CCOCC3)nc2c1	.	.	/	/	.	62
CCC(C(=O)Nc1ccc2c(c1)OCCO2)n1c(=O)[nH]c2ccccc2c1=O (configuration not stated)	.	/	.	.	/	/
CN1C(=O)NC(c2ccc(Cl)cc2)C2=C1CC(C)(C)CC2=O (configuration not stated)	.	/	.	.	/	/
C#CCn1c2ccccc2c2nc3ccccc3nc21	.	/	.	82	/	/
CCO[C@@H]1OC(C(=O)NC2CC2)=C[C@H](C2CC2)[C@H]1CCCO	.	.	30	.	.	.
NC(=O)CSCc1nc2ccccc2s1	.	.	.	.	.	.
Cc1ccc(C)c(-n2c3nc(=O)n(C)c(=O)c-3cc3ccccc32)c1	.	.	133	.	.	81
c1nc(SSc2ncnc3nc[nH]c23)c2[nH]cnc2n1	/	/	/	66	/	/
CC(C)CCOc1ccc(C2CC(=O)N(C)C2=O)cc1 (configuration not stated)	.	.	.	.	.	.
NC(=O)Cc1ccc(C(=O)c2ccc(F)cc2)s1	.	.	.	74.6	.	.
O=C(CSc1ncccn1)Nc1ccc2c(c1)CCC2	.	.	.	.	.	.
CC(C)(C)C(=O)Nc1sc2c(c1C#N)CCN(Cc1ccccc1)C2	.	/	150	.	/	/
CCOC(=O)CC(NS(=O)(=O)c1ccc(OC)c(C)c1)c1cccc([N+](=O)[O-])c1 (configuration not stated)	.	.	.	.	.	.
CCCCn1c(=O)nc2n(-c3ccccc3)c3ccccc3cc-2c1=O	.	.	142	.	.	60
CC1CC1c1ccc(/C=C(\C#N)C(=O)Nc2cccc(Cl)c2Cl)o1 (configuration not stated)	.	.	40	.	.	.
O=C(Nc1ccc(S(=O)(=O)N2CCOCC2)cc1)c1ccccc1F	.	/	.	.	/	/
CCCCn1c(-c2cccs2)nc2oc3ccccc3c(=O)c2c1=O	.	.	.	/	.	.
COc1ccc(CNC(=O)c2ccc(=O)oc2)cc1OC	.	.	.	?	57	.
CCOC(=O)CNC(=O)c1ccc2[nH]c3c(c2c1)CCCC3	.	.	18.1	.	.	.
C[C@]12c3[nH]c4ccc(Cl)cc4c3CCN1C(=O)[C@@H](CC(=O)NCc1cccc(C(F)(F)F)c1)C[C@@H]2C(=O)N1CCCCC1	/	/	/	.	/	/
CC(C)Cc1nnc(NC(=O)CCC(=O)N2CCN(Cc3ccc(Cl)cc3)CC2)s1	.	/	.	.	/	/
N=c1c(C(=O)NCc2ccc3c(c2)OCO3)cc2c(=O)n3ccccc3nc2n1CC1CCCO1 (configuration not stated)	.	/	.	.	/	/
CN1C=CC2=C(C#N)C(N)C(C#N)(C#N)[C@H](c3ccccc3)[C@H]2C1 (some centres not stated)	.	66	64	.	.	79
SMILES	p-CIP stab down	Runt-CBFb FRET	RanGTP-Impb inh	DSG3 Ab inh	Hck-Nef inh	Runt-SMMHC FRET
C=C1c2cc(C)c(C)cc2NC(=O)N1c1ccccc1	.	.	.	/	.	60
COc1ccc2o/c(=N\O)c(C(=O)Nc3ccc(C)cc3)cc2c1	.	.	.	.	.	63
O=c1[nH][nH]c(=S)n1-c1ccccc1C(F)(F)F	.	.	/	/	.	.
COc1ccc(CCNC(=O)C2CCCN(S(=O)(=O)N3CCCCCC3)C2)cc1OC (configuration not stated)	.	/	.	.	/	/
O=S(=O)(O)c1cc(O)c2c(O)c(N=Nc3cc(Cl)ccc3O)c(S(=O)(=O)O)cc2c1	.	/	56.8	.	/	/
CCN(CC)C(=O)Cn1ncc2c1-c1ccccc1OC2	.	.	.	.	.	.
CC(C)(C)OC(=O)N1CCC[C@H]1C(=O)Nc1ccc(C#N)cc1	.	/	.	.	/	/
Cc1nn(Cc2ccc(F)cc2)c2sc(C(=O)Nc3ccccc3N3CCOCC3)cc12	.	.	.	85.6	.	.
CCc1cc2c(COC(=O)c3c(C)noc3C)cc(=O)oc2cc1O	.	51	18	.	.	86
COc1cccc2cc(C(=O)NC3CC4CCC3C4)oc12 (configuration not stated)	.	/	26	.	/	/
COc1ccc(CCNC(=O)c2ccccc2)cc1	.	/	.	64.8	/	/
Cc1ccc(NC(=O)c2sc(N)nc2-c2ccc([N+](=O)[O-])cc2)cc1C	.	.	.	62.9	.	.
NNC(=O)CP(=O)(c1ccccc1)c1ccccc1	/	/	.	/	/	/
CCOC(=O)c1c(NC(=O)CSc2nnc(-c3c[nH]c4ccccc34)n2C)sc2c1CCCC2	.	.	26	.	.	.
COCCn1c(=N)c(C(=O)NCCc2ccccc2)cc2c(=O)n3cccc(C)c3nc21	/	/	192	.	104	/
Cc1ccc(CS(=O)Cc2ccc(C(=O)N3CCN(c4ccccc4)CC3)o2)cc1 (configuration not stated)	.	/	.	.	/	/
COc1ccccc1NC(=O)Cn1nnc(-c2ccccc2NC(=O)c2cc3ccccc3oc2=O)n1	.	.	.	9.0	.	.
COCCn1c(N)c(C(=O)NCc2cccs2)c2nc3ccccc3nc21	.	.	84.4	.	.	69.7
CCC(=O)N1CC2(C)CN(C(=O)CC)CC(C)(C1)C2	.	.	17	.	.	.
COc1ccc(CC(=O)Nc2cc(S(=O)(=O)N3CCCCC3)ccc2OC(C)C)cc1OC	/	/	/	.	/	/
CCN1CCN(C(=O)c2ccc(CS(=O)Cc3ccc(C)cc3)o2)CC1 (configuration not stated)	.	/	.	74	/	/
O=c1nc2n(Cc3ccccc3)c3ccccc3cc-2c(=O)[nH]1	.	63	89	/	.	82
C=CCNC(=O)c1cccc(Br)c1	.	.	23.5	.	.	.
N/C(Cc1nc2ccccc2s1)=N\O	.	.	85	.	.	.
COc1ccc2c(Cl)c(C(=O)N/N=C/c3ccncc3)sc2c1	.	/	.	.	/	/
CN(C)C(CNC(=O)c1ccccc1OCc1ccc(Cl)cc1)c1ccco1 (configuration not stated)	/	/	?	.	/	/
CC1CCCCC1NC(=O)COC(=O)c1ccc2c(c1)OCCO2 (configuration not stated)	/	/	/	.	/	/

Assay outcomes from PubChem.
